Bioassay records deposited in PubChem by several laboratories.
A selection: hits, their analogues and other compounds. The true share with any hit is near 1.8%.
PG9 Ab binder: binders of HIV-1 gp120 antibody PG9, primary screen, biochemical, TR-FRET; HIV-1 gp120 / PG9 antibody interaction; TR-FRET gp120-PG9 antibody binding; inhibition, % at 6.7 µM; hit rate 0.43% among 360,000; AID 624416, 2012; in the data active = inhibition above about 8.5%
NR2E3 ag-1: inhibitors of NR2E3-RetCOR corepressor binding, primary screen, NR2E3 agonist project, biochemical, TR-FRET, GST-NR2E3, biotin-RetCOR; 1536-well; Photoreceptor-specific nuclear receptor (Homo sapiens), Q9Y5X4; AID 2300, 2010; hit rate 0.12% among 320,000; inhibition of corepressor binding, % at 4.78 µM;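 active = percent inhibition above the cutoff of mean plus 3 SD of all tested compounds, set per screening campaign, cut at about 20% in these data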;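 note: 0% = DMSO wells and 100% = biotin wells as full block of FRET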
Target sequence (Q9Y5X4 whole entry, looked up): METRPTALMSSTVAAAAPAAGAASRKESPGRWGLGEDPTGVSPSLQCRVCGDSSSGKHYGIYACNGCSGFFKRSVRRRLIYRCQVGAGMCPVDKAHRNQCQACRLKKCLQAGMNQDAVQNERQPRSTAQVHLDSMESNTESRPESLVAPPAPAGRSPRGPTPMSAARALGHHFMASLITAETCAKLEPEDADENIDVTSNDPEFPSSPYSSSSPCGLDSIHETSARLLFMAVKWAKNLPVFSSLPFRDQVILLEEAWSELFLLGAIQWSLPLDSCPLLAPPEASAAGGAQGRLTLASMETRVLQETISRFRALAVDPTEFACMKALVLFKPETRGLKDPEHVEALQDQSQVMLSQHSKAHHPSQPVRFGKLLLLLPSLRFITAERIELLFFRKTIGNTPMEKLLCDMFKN
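Material – GST-tagged NR2E3 plus biotinylated RetCOR corepressor · Quantity – NR2E3 fusion 1.35 nM · Times – 5 h incubation at 4 °C · Medium – pH 7.5 Tris-based buffer · Technique – TR-FRET, Eu(K)-anti-GST donor, streptavidin-D2 acceptor, ex 340, em 617/671 nm · Benchmarks – high control biotin, low control 0.6% DMSO · Format – 1536-well plates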
GalR3 antag: GalR3 antagonists in HEK293 cells, primary screen, cell-based, fluorescence readout; Galanin receptor type 3 (Homo sapiens), O60755; HEK293 GalR3-CNG cAMP membrane potential fluorescence; galR3 body fused to GalR1 C-terminus; inhibition, % at 3 µM; hit rate 0.44% among 360,000; AID 651719, 2012;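 active = inhibition above the screen-wide average plus 3 SD, cut at about 13% in these data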;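 note: forskolin and galanin both at EC90 stimulate the cells; cAMP rise reported by CNG channel membrane potential dye signal; 0% = forskolin plus galanin with DMSO and 100% = forskolin alone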
NR2E3 ag-2: NR2E3 agonists in two-hybrid cells, primary screen, cell-based, luminescence, CHO-S, Gal4-NCOR/VP16-NR2E3. Photoreceptor-specific nuclear receptor (Homo sapiens), Q9Y5X4. luciferase. inhibition of corepressor binding, % at 3.98 µM. hit rate 0.35% among 360,000;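 active = inhibition above the mean of all tested compounds plus 3 SD, cut at about 70% in these data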;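 note: 0% = DMSO with NR2E3 transfected cells and 100% = cells lacking NR2E3 construct; higher means lower luciferase signal from less NR2E3 corepressor binding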
NR1D1 modulator: modulators of Rev-erb alpha DNA binding, primary screen, biochemical, FITC-DNA, fluorescence polarization, uHTS; Nuclear receptor subfamily 1 group D member 1 (Homo sapiens), P20393; Rev-erbα–FITC-DNA binding, 90 min; activity, % at 10 µM; hit rate 0.79% among 370,000; AID 1259318, 2017;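 active = activity above about 14%, limit read from the data; passing the limit was not always enough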;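 note: 0% = DMSO wells with 35 nM protein and 100% = DMSO wells with 750 nM protein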
NR2E3 ag conf: NR2E3 agonist confirmation in cells, cell-based, luminescence, CHO-S two-hybrid. CHO-S mammalian two-hybrid NR2E3-NCOR, luciferase luminescence. AID 624378, 2012. inhibition, % at 3.98 µM. hit rate 51% among 2,300. shares compounds with NR2E3 ag-2;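 active = average inhibition above a cutoff equal to the mean inhibition of all tested compounds plus one SD, cut at about 70% in these data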;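 note: 0% = DMSO in NR2E3 cells and 100% = DMSO in cells lacking NR2E3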
GAL4-VP16 luc: GAL4-VP16 reporter modulators, confirmation, counter-screen for NR2E3 agonist project, cell-based, luminescence, CHO-S, high throughput | shares compounds with NR2E3 ag-2 | CHO-S GAL4-VP16 luciferase reporter | inhibition, % at 3.98 µM | hit rate 29% among 2,300;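 active = mean inhibition above a cutoff equal to the average over all tested compounds plus one standard deviation, cut at about 70% in these data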;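 note: luciferase from a UAS reporter driven by GAL4-VP16 transactivation; 0% = DMSO with VP16-transfected cells and 100% = DMSO with cells lacking VP16; higher means less reporter light so more repression of VP16 activity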
An asterisk follows results filed as active.

Screening Clc1cc2cccnc2c2ncccc12 returned PG9 Ab binder 0, NR2E3 ag-1 1, GalR3 antag -7, NR2E3 ag-2 83*, NR1D1 modulator 4, NR2E3 ag conf 95* and GAL4-VP16 luc 12.
For CCCCNC(=O)O[C@H]1CC[C@@]23CCCN2C(=O)CCC[C@H]3[C@H]1CCC the results were NR1D1 modulator -1.
For CCc1cccc(CC)c1NC(=O)/C(C#N)=C/c1ccccc1C(F)(F)F the results were PG9 Ab binder 0, NR2E3 ag-1 -1, GalR3 antag -5, NR2E3 ag-2 75*, NR1D1 modulator -2, NR2E3 ag conf 67 and GAL4-VP16 luc 61.
`Cc1cccc(C)c1OCc1cc(C(=O)N(Cc2c(C)nn(C)c2C)C2CC2)no1` gave PG9 Ab binder 1, NR2E3 ag-1 -3, GalR3 antag -10, NR2E3 ag-2 62, NR1D1 modulator 1, NR2E3 ag conf 61 and GAL4-VP16 luc 58.
For COc1cnc(-c2ccccn2)nc1N(C)c1ccccc1 the results were PG9 Ab binder -1, NR2E3 ag-1 -2, GalR3 antag -10, NR2E3 ag-2 105*, NR1D1 modulator 1, NR2E3 ag conf 94* and GAL4-VP16 luc -23.
Cc1ccc(NC(=O)c2sc3ncnc(N4CCN(c5ccccn5)CC4)c3c2C)c(C)c1 was read as PG9 Ab binder 1, NR2E3 ag-1 -2, GalR3 antag 3, NR2E3 ag-2 -32 and NR1D1 modulator 8.
For CCOC(=O)C(=O)NNc1ccc(Cl)cc1 the results were PG9 Ab binder 0, NR2E3 ag-1 2, GalR3 antag 1, NR2E3 ag-2 60, NR1D1 modulator 7, NR2E3 ag conf 37 and GAL4-VP16 luc -18.
Screening CCC(C)(C)C(=O)O[C@H]1C[C@@H](C)C=C2C=C[C@H](C)[C@H](CC[C@@H]3C[C@@H](O)CC(=O)O3)[C@H]21 returned PG9 Ab binder -2, NR2E3 ag-1 0, GalR3 antag -3, NR2E3 ag-2 56, NR1D1 modulator 4, NR2E3 ag conf 86* and GAL4-VP16 luc 27.
Screening CC(C)(C)c1ccc(-n2ncc3c2CCCC3NC(=O)c2cnccn2)cc1 (centres undefined) returned PG9 Ab binder -1, NR2E3 ag-1 0, GalR3 antag -2, NR2E3 ag-2 89*, NR1D1 modulator 9, NR2E3 ag conf 59 and GAL4-VP16 luc 47.
Screening Cc1ccc(CNc2nc(NCc3ccccc3)nc3ccsc23)c(C)c1 returned PG9 Ab binder -1, GalR3 antag -10, NR2E3 ag-2 74*, NR1D1 modulator 2, NR2E3 ag conf 68 and GAL4-VP16 luc 45.
`Cc1cc(SCC(=O)c2cccs2)nc2c(C)cccc12` gave PG9 Ab binder 2, NR2E3 ag-1 2, GalR3 antag -4, NR2E3 ag-2 -16 and NR1D1 modulator 3.
`CCc1cc2cc3c(cc2nc1SCC(=O)OC(C)C)OCO3` gave PG9 Ab binder -1, NR2E3 ag-1 -2, GalR3 antag -5, NR2E3 ag-2 4 and NR1D1 modulator 3.
Screening COc1cccc2c1C(=O)c1c(O)c3c(c(O)c1C2=O)C[C@@](O)(C(=O)CO)C[C@@H]3OC1C[C@H](N)[C@H](O)[C@H](C)O1 (some centres undefined) returned NR1D1 modulator 2.
`CC1(C)C=C2C(N(Cc3ccc4c(c3)OCO4)C(=N)N2C(=O)OCc2ccccc2)n2c(=O)n(-c3ccccc3)c(=O)n21` (centres undefined) gave NR1D1 modulator -6.
`O=S(=O)(c1cccs1)N1CCN(CC(O)COc2cc(Cl)ccc2Cl)CC1` (centres undefined) gave PG9 Ab binder 1, NR2E3 ag-1 -2, GalR3 antag 68*, NR2E3 ag-2 89*, NR1D1 modulator 1, NR2E3 ag conf 96* and GAL4-VP16 luc 78*.
O=C(CSc1nc2ccccc2nc1N1CCCCC1)N1CCN(S(=O)(=O)c2ccccc2)CC1 was read as NR1D1 modulator -2.
For Cc1cc2sc3ccc(C#CC4(O)CCCCC4)cc3c(=O)c2cc1C the results were PG9 Ab binder -3, NR2E3 ag-1 5, GalR3 antag -3, NR2E3 ag-2 60, NR1D1 modulator -1, NR2E3 ag conf 86* and GAL4-VP16 luc 36.
Screening COc1ccc(OC)c2c1sc(=NC(=O)c1ccco1)n2C returned PG9 Ab binder 1, NR2E3 ag-1 3, NR2E3 ag-2 -24 and NR1D1 modulator 16.
For C=CCn1c(O)c(N=NC(=S)Nc2ccccc2F)c2ccccc21 the results were PG9 Ab binder -2, NR2E3 ag-1 4, GalR3 antag -8, NR2E3 ag-2 86*, NR1D1 modulator -6, NR2E3 ag conf 23 and GAL4-VP16 luc 33.
Screening CN1CCN(c2ccc3c(c2)Oc2ccccc2CN(Cc2cn(Cc4ccc(C(F)(F)F)cc4)nn2)S3(=O)=O)CC1 returned NR1D1 modulator 2.
For CC(CCC(=O)O)[C@H]1CCC2C3C(=O)C[C@@H]4CC(=O)CC[C@]4(C)C3CC(=O)[C@@]21C (some centres undefined) the results were NR1D1 modulator 3.
`O=c1oc2ccccc2c(Nc2cccc3ccccc23)c1[N+](=O)[O-]` gave PG9 Ab binder -2, NR2E3 ag-1 -4, GalR3 antag 3, NR2E3 ag-2 50, NR1D1 modulator -1, NR2E3 ag conf 66 and GAL4-VP16 luc 30.
For CCOC(=O)c1c(-c2ccccc2)csc1NC(=O)c1ccc(S(=O)(=O)N2CC(C)OC(C)C2)cc1 (centres undefined) the results were PG9 Ab binder 0, NR2E3 ag-1 -1, GalR3 antag -4, NR2E3 ag-2 -13 and NR1D1 modulator 4.
`C/C=C\C1=C(C(=O)O)N2C(=O)C(NC(=O)C(N)c3ccc(O)cc3)C2SC1` (centres undefined) gave NR1D1 modulator 1.
COc1ccc(C(O)c2nc(-c3ccncc3)cs2)cc1 (centres undefined) was read as PG9 Ab binder 0, GalR3 antag -5, NR2E3 ag-2 63, NR1D1 modulator -7, NR2E3 ag conf 68 and GAL4-VP16 luc 66.
CCCCCCCC(=O)CC[C@@H]1[C@@H](C/C=C\CCCC(=O)OC(C)C)[C@@H](O)C[C@H]1O was read as NR1D1 modulator -5.
